What was measured:
[1] = tested on: Lewis lung carcinoma cell line; experiment: In vitro inhibitory activity against LL murine NSCLC cell line;; format: functional, cell-based; settings: Mus musculus
Procedure, shortened: (§1)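 Monolayer cultures in RPMI 1640 with 5% heat-inactivated FCS and 2 mM L-glutamine, 37 °C, 5% CO2. Seeded at 5,000–20,000 cells/well according to doubling time, in gentamicin-containing medium. Compounds dissolved in DMSO and tested at five 10-fold dilutions from a top final concentration of 10⁻⁴ M for 72 h. Cells were TCA-fixed and stained with SRB, with OD read at 492 nm (NCI protocol). IC50 is the concentration giving 50% growth inhibition.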

UMSCC22B = experiment: In vitro inhibitory activity against human and neck squamous cell carcinoma UMSCC-22B cell line; format: functional, cell-based; procedure, shortened: as §1
H322 = experiment: In vitro inhibitory activity against H322 human NSCLC cell line; format: functional, cell-based; settings: NCI-H322; procedure, shortened: as §1
Colon 26 = experiment: In vitro inhibitory activity against murine colon carcinoma C26-10 cell line; format: functional, cell-based; settings: Mus musculus; procedure, shortened: as §1
WiDr = experiment: In vitro inhibitory activity against human colon carcinoma WiDr cell line;; format: functional, cell-based; procedure, shortened: as §1
A2780 = experiment: In vitro inhibitory activity against human ovarian cancer A2780 cell line; format: functional, cell-based; procedure, shortened: as §1
Rattus norvegicus [2] = experiment: In vivo anti-inflammatory activity against carrageenan-induced paw edema assay in rats at dose 0.15 mM/kg; format: functional
Procedure, shortened: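 Fisher 344 rats of either sex, excluding pregnant females, six animals per group with two groups per compound. Edema induced by intradermal injection of 0.1 mL of 2% carrageenin (type K100) in saline into the right paw. Compound given ip as a single 0.15 mmol/kg dose at the same time. Paw edema measured 3.5 h later. Indomethacin served as the reference drug.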

Rattus norvegicus [3] = experiment: In vivo anti-inflammatory activity against carrageenan-induced paw edema assay in rats at dose 0.11 mM/kg; format: functional

Row | Structure (SMILES) | IC50 [1] [µM] | IC50 (UMSCC22B) [µM] | IC50 (H322) [µM] | IC50 (Colon 26) [µM] | IC50 (WiDr) [µM] | IC50 (A2780) [µM] | Inhibition (Rattus norvegicus [2]) [%] | Inhibition (Rattus norvegicus [3]) [%]
1 | CCCCCCCCCCCCCC[C@H](NC(=O)OC(C)(C)C)[C@H](O)CO | 24.2 | 23.8 | 18 | 29.3 | 20.8 | 30.4 | 45.2 | 
2 | CCCCCCCCCCCCCCCCCC[C@@H](N)[C@@H](O)CO | 10.6 | 3.5 | 24.4 | 21.5 | 13.3 | 32.8 | 80.04 | 
3 | COc1ccc2c(c1)c(CC(=O)O)c(C)n2C(=O)c1ccc(Cl)cc1 [INDOMETHACIN] |  |  |  |  |  |  |  | 53.3

Now from value to compound, other results behind:

Row | IC50 [1] [µM] | IC50 (UMSCC22B) [µM] | IC50 (H322) [µM] | IC50 (Colon 26) [µM] | IC50 (WiDr) [µM] | IC50 (A2780) [µM] | Structure (SMILES) | Inhibition (Rattus norvegicus [2]) [%] | Inhibition (Rattus norvegicus [3]) [%]
4 | 3.47 | 2.34 | 1.71 | 3.97 | 3.47 | 2.71 | CCCCCCCCCCCCCCCCCC[C@H](N)[C@H](O)CO | 79.6 | 
5 | 1.87 | 2.49 | 1.52 | 3.58 | 2.99 | 2.63 | CCCCCCCCCCCCCC[C@@H](N)[C@@H](O)CO | 85.3 | 
6 | 2.86 | 1.89 | 1.45 | 3.68 | 2.76 | 2.66 | CCCCCCCCCCCCCC[C@H](N)[C@H](O)CO | 81.1 | 
7 | 2.93 | 1.89 | 2.94 | 3.3 | 24.2 | 2.79 | CCCCCCCCCCCCCCC(N)CN (stereo not drawn) | 93.5 | 

— ChEMBL document CHEMBL1132072, “Synthesis, in vitro cytotoxicity and in vivo anti-inflammatory activity of long chain 3-amino-1,2-diols” (Bioorg Med Chem Lett, 1999)
